# Laboratory results: PMC2225856 (The Journal of General Physiology, 1970)
# Read-outs that look alike come from different tables or passages of the source. Bridge positions count the residues as written; N and C are the ends. Ends that are not written are not given here.
# Key:
# [1] = test system: toad urinary bladder; assay: Hydroosmotic response of the toad urinary bladder; type: cell-based, Bufo marinus; conditions: serosal bath, concentrations as high as 2.86 X 10^-6 M
# Method in brief: (§1)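 Bufo marinus, 150-250 g, both sexes, kept on moist peat moss and pithed. Bentley sac hemibladders filled with dilute Ringer were preincubated 2 h in stirred full-strength Ringer, then moved to the challenge bath. Water loss was read as sac weight loss at 30 min intervals; sacs were emptied, refilled with fresh dilute Ringer and placed in a fresh bath after each weighing.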
# [2] = test system: toad urinary bladder; assay: Noncompetitive antagonism of the hydroosmotic response; type: cell-based, Bufo marinus
# Method in brief: as §1
# [3] = test system: toad urinary bladder; conditions: note added in proof; ref Chiu, P.J.S. and W.H. Sawyer. 1970; cited from earlier work
# [4] = test system: toad urinary bladder; conditions: cited from earlier work; for pD2 of reference agonist: Table II, ± SEM
# [5] = calculated on the basis of earlier data, ref Eggena et al. (18)
molecule,measurement,setting,value
"CCCCC[C@H](O)/C=C/[C@H]1[C@H](O)CC(=O)[C@@H]1CCCCCCC(=O)O [PGE1, prostaglandin E1]",Hydroosmotic activity per se (bladder permeability to water),[1],did not increase the bladder permeability to water
same,Effect on response to oxytocin-theophylline combination,"[2]; 2.9 X 10^-7 M PGE1, 1 X 10^-9 M oxytocin + 4 X 10^-3 M theophylline, eight experiments",reduced by PGE1 to almost basal levels
same,Effect on response to cyclic AMP-theophylline combination,"[2]; 2.9 X 10^-7 M PGE1, 2.5 X 10^-3 M cyclic AMP + 4 X 10^-3 M theophylline, eight experiments",only minimally
same,Maximal response to dibutyryl cyclic AMP in the presence of PGE1,"[2]; 2.9 X 10^-7 M PGE1, fraction of maximal response (0.80 without PGE1), ± SEM",0.72
same,Maximal response to theophylline in the presence of PGE1,"[2]; fraction of maximal response (0.78 without PGE1), ± SEM",0.10
same,"Diminution in the maximal response to oxytocin in the presence of PGE1, average","[2]; fraction of maximal response, ± 0.10, considerable variation",0.77
"[4-leucine]-oxytocin (CYILNCPLG; ends and bridges not checked; cysteine pairing not given here; UniProt P01178 20-28, looked up, variant Q4L)",Inhibition of the hydroosmotic action of [8-arginine]-vasopressin and [8-arginine]-vasotocin,[3],competitively in- hibits
[5-ornithine]-oxytocin,pD2 of reference agonist,[4]; ref Havran et al. (22),4.92
"[8-arginine]-vasopressin (CYFQNCPRG-NH2; disulfide 1-6; UniProt P01185 20-28, looked up)",pD2 of reference agonist,[4]; [5],9.40
oxytocin,pD2 of reference agonist,[4]; [5],8.63
same,Maximal hydroosmotic response,[4],100%
